According to ChEMBL document CHEMBL1124917 (1990):

Legend:
Type in all cases: functional, Mus musculus
[1] = Average weight change of mice was determined on day 6 after intraperitoneal injection on day 1 at a dose of 256 mg/kg following intraperitoneal implant of P388 leukemia cells in CDF1 mice
In short: (§1)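 Female CDF₁ mice (16–20 g), six per dose, implanted ip with 10⁶ P388 cells kept as ascites in DBA/2 mice. Single ip dose of freshly prepared aqueous solution 1 day post-implant. Body weight change averaged per dose group, read on day 6, in grams.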

P388 [2] = experiment: Antitumor activity was determined after intraperitoneal injection on day 1 at a dose of 256 mg/kg following intraperitoneal implant of P388 leukemia cells in CDF1 mice
In short: (§2)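 P388 leukemia carried as ascites in DBA/2 mice; 10⁶ cells implanted ip into female CDF₁ mice (16–20 g), six per dose, 10 as untreated leukemia controls. Single ip dose of freshly prepared aqueous solution 1 day after implant. Daily observation for 30 days; activity taken as median survival time, treated vs untreated groups (% T/C).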

P388 [3] = experiment: Average weight change of mice was determined on day 6 after intraperitoneal injection on day 1 at a dose of 100 mg/kg following intraperitoneal implant of P388 leukemia cells in CDF1 mice; in short: as §1
P388 [4] = experiment: Antitumor activity was determined after intraperitoneal injection on day 1 at a dose of 100 mg/kg following intraperitoneal implant of P388 leukemia cells in CDF1 mice; in short: as §2
P388 [5] = experiment: Antitumor activity was determined after intraperitoneal injection on day 1 at a dose of 200 mg/kg following intraperitoneal implant of P388 leukemia cells in CDF1 mice; in short: as §2
P388 [6] = experiment: Average weight change of mice was determined on day 6 after intraperitoneal injection on day 1 at a dose of 200 mg/kg following intraperitoneal implant of P388 leukemia cells in CDF1 mice; in short: as §1
P388 [7] = experiment: Antitumor activity was determined after intraperitoneal injection on day 1 at a dose of 64 mg/kg following intraperitoneal implant of P388 leukemia cells in CDF1 mice; in short: as §2
P388 [8] = experiment: Average weight change of mice was determined on day 6 after intraperitoneal injection on day 1 at a dose of 64 mg/kg following intraperitoneal implant of P388 leukemia cells in CDF1 mice; in short: as §1
P388 [9] = experiment: Antitumor activity which was determined after intraperitoneal injection on day 1 at a dose of 32 mg/kg following intraperitoneal implant of P388 leukemia cells in CDF1 mice; in short: as §2
P388 [10] = experiment: Average weight change of mice was determined on day 6 after intraperitoneal injection on day 1 at a dose of 128 mg/kg following intraperitoneal implant of P388 leukemia cells in CDF1 mice; in short: as §1
P388 [11] = experiment: Antitumor activity was determined after intraperitoneal injection on day 1 at a dose of 128 mg/kg following intraperitoneal implant of P388 leukemia cells in CDF1 mice; in short: as §2
P388 [12] = experiment: Average weight change of mice was determined on day 6 after intraperitoneal injection on day 1 at a dose of 32 mg/kg following intraperitoneal implant of P388 leukemia cells in CDF1 mice; in short: as §1
P388 [13] = experiment: Average weight change of mice was determined on day 6 after intraperitoneal injection on day 1 at a dose of 400 mg/kg following intraperitoneal implant of P388 leukemia cells in CDF1 mice; in short: as §1
P388 [14] = experiment: Antitumor activity was determined after intraperitoneal injection on day 1 at a dose of 50 mg/kg following intraperitoneal implant of P388 leukemia cells in CDF1 mice; in short: as §2
P388 [15] = experiment: Antitumor activity was determined after intraperitoneal injection on day 1 at a dose of 400 mg/kg following intraperitoneal implant of P388 leukemia cells in CDF1 mice; in short: as §2
P388 [16] = experiment: Average weight change of mice was determined on day 6 after intraperitoneal injection on day 1 at a dose of 50 mg/kg following intraperitoneal implant of P388 leukemia cells in CDF1 mice; in short: as §1

| SMILES | AWC [1] [g] | T/C (P388 [2]) [%] | AWC (P388 [3]) [g] | T/C (P388 [4]) [%] | T/C (P388 [5]) [%] | AWC (P388 [6]) [g] | T/C (P388 [7]) [%] | AWC (P388 [8]) [g] | AWC (P388 [10]) [g] | T/C (P388 [11]) [%] | also measured |
| --- | --- | --- | --- | --- | --- | --- | --- | --- | --- | --- | --- |
| CC(=O)O[C@H]1C[C@H](n2cc(C)c(=O)[nH]c2=O)O[C@@H]1COC(=O)NP(=O)(N1CC1(C)C)N1CC1(C)C (stereo not given in full) | -1.3 | 113 |  |  |  |  |  |  |  |  |  |
| CC(=O)OC[C@H]1O[C@@H](n2cc(C)c(=O)[nH]c2=O)C[C@@H]1OC(=O)NP(=O)(N1CC1(C)C)N1CC1(C)C (stereo not given in full) | -0.5 | 125 |  |  |  |  |  |  |  |  |  |
| CCOP(=O)(N1CC1(C)C)N1CC1(C)C (stereo not given) |  |  | -2.6 | 289 | 433 | -5.2 |  |  |  |  |  |
| Cc1cn(C2CC(O)C(CNP(=O)(N3CC3(C)C)N3CC3(C)C)O2)c(=O)[nH]c1=O (stereo not given) | -0.7 | 156 |  |  |  |  | 150 | -0.4 | -0.8 | 150 | T/C (P388 [9]): 131%; AWC (P388 [12]): -0.7 g |
| CCOC(=O)NP(=O)(N1CC1(C)C)N1CC1(C)C (stereo not given) [METUREDEPA] |  |  | -0.4 | 181 | 231 | -0.2 |  |  |  |  | AWC (P388 [13]): -1.3 g; T/C (P388 [14]): 163%; T/C (P388 [15]): 244%; AWC (P388 [16]): -0.7 g |
| CC1(C)CN1P(=O)(Nc1ccccc1)N1CC1(C)C (stereo not given) [PHOSPHINIC ANILIDE DERIVATE] | -0.8 | 169 |  |  |  |  | 144 | -1.3 | -0.7 | 138 |  |
